TAAR1 agonist = agonists of human TAAR1. Q96RJ0. CHO RD-HGA16 TAAR1, Fluo-8 calcium fluorescence; vehicle wells 0%, saturating PEA agonist 100%. activation, % at 3 µM. actives 0.99% (n = 360,000). AID 624467;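 active = activation above the mean activation of all test compounds in the run plus 3 SD, cut at about 38% in these data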
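System: CHO-derived RD-HGA16 cells with stable Gα16 and human TAAR1. Times: 17-24 h plating, Fluo-8 75 min 37 °C, 30 min RT. Measured by: calcium-sensitive Fluo-8 signal, excitation 470-495, emission 515-575 nm. Read-out basis: % activation relative to PEA EC100 response. Control set: DMSO and PEA EC100. Repeats: no replicates (n 1).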
OX1R antag-1 = human HCRTR1 antagonism; AID 434989; actives 0.43% (n = 330,000); O43613; CHO/OX1R cells, Fluo-8 calcium fluorescence, orexin A; inhibition, % at 5 µM;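 active = inhibition above its plate's threshold, mean inhibition of all tested compounds on the plate plus 3 SD, cut at about 37% in these data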;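 note: 0% = orexin A challenge wells and 100% = SB-334867-A antagonist wells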
Target sequence (O43613 whole entry, looked up): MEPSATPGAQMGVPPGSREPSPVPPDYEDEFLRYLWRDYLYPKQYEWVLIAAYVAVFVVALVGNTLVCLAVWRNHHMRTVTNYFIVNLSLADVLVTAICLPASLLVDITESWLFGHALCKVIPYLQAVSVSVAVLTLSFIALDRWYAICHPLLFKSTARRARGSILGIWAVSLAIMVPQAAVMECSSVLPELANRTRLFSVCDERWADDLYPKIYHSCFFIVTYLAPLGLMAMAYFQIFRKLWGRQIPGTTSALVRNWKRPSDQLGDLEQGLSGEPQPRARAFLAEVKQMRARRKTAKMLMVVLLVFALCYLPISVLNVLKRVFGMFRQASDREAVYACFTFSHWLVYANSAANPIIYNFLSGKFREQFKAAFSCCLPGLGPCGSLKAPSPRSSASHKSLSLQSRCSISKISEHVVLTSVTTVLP
NTR1 ag = NTR1 (human) agonism; activation, % at 20 µM; actives 0.17% (n = 330,000); NTR1-U2OS beta-arrestin-GFP spot imaging, agonist mode; P30989;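 active = activation at or above 40% of the spot to cytoplasm intensity ratio, with at least 20 cells analyzed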;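 note: 0% = DMSO without peptide and 100% = 100 nM NTR1 peptide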
OX1R antag-2 = antagonists of human orexin 1 receptor (OX1R); OX1R-expressing cells, FRET antagonist read-out; O43613; AID 485270; inhibition, % at 6.6 µM; actives 1.8% (n = 330,000); in the data active = inhibition mostly above about 38%, no sharp cut-off; inactive = mostly below about 40%;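 note: 0% = agonist challenge alone and 100% = reference antagonist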
CHO parental Ca = signal in parental CHO cells, OX1R antagonist counter-screen. parental CHO-K1, ATP-induced calcium, Fluo-8 fluorescence. inhibition, % at 5.6 µM. actives 0.63% (n = 330,000);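 active = inhibition above that plate's mean sample inhibition plus 3 SD, cut at about 26% in these data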;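 note: 0% = ATP-challenged DMSO wells and 100% = DMSO wells without ATP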
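Material: parental CHO cells / Compound: single nominal dose of 5.6 µM per compound / Signal: Fluo-8 fluorescence / Replicates: singlicate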
TAAR1 antag = human TAAR1 antagonism. CHO RD-HGA16 TAAR1, Fluo-8 calcium fluorescence, antagonist. Q96RJ0. AID 624466. actives 1.5% (n = 360,000). inhibition, % at 3 µM;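 active = inhibition above a per-plate cutoff, the mean inhibition of test compounds on that plate plus 3 SD, cut at about 49% in these data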;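 note: 0% = DMSO plus EC80 beta-PEA response and 100% = DMSO alone without agonist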
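Test system: CHO RD-HGA16 cells bearing hTAAR1 | Reagent: β-PEA, EC80 | Compound dosing: 3 µM, single point | Schedule: Dye loading 75 min at 37 °C, then 30 min room temperature | Signal: Calcium fluorescence with Fluo-8 | Evaluation: Percent inhibition of PEA-evoked calcium signal, max/basal emission ratio | Control set: DMSO-only wells and EC80 β-PEA-stimulated wells | Repeats: Singlicate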
* = called active by the depositor; . = no result shown. A selection: hits, their analogues and other compounds. The true share with any hit is near 4%.

SMILES	TAAR1 agonist	OX1R antag-1	NTR1 ag	OX1R antag-2	CHO parental Ca	TAAR1 antag
O=C(Nc1nccs1)c1ccc(-c2ccccc2Cl)o1	-3	8	1	59*	-36	-12
Cc1ccc(OCCN2CCN(c3ncnc4sc(C)c(C)c34)CC2)cc1	3	-5	5	44*	4	14
Oc1ccc(Br)cc1CNc1cccc2cccnc12	4	-8	0	16	-1	-2
Cn1c2ccccc2c(=O)c2ccc(C#Cc3ccc(N)cc3)cc21	4	0	6	31	0	38
CCC1Oc2ccc(C)cc2N(CC(=O)NCCc2ccc(OC)c(OC)c2)C1=O (stereo not given)	3	-33	3	62*	-12	11
CCN(CC)C(=O)c1ccc(COc2ccc(Cl)c(C)c2)o1	3	-13	4	19	44*	20
Cc1ccsc1C(=O)Nc1ccc(OCc2ccccc2)cc1	17	-8	3	41	15	54*
CC(C)(C)[C@@H]1COC(=O)[C@H](Cc2ccc(F)cc2)CC/C=C\C[C@H](CC(=O)N(CCO)Cc2ccccc2)C(=O)N1	36	11	8	30	-3	56*
COC(=O)C1=C(C)N(Cc2ccccc2)C(=NCC(C)C)N[C@H]1c1cccc(F)c1	44*	29	4	4	5	40
COc1ccc(C(=O)Nc2cccc(S(=O)(=O)NC3=NCCC3)c2)cc1OC	6	-18	1	5	1	8
O=C(N/N=C/c1ccc2c(c1)OCO2)c1ccc(COc2cccc3cccnc23)cc1	15	-22	7	29	-10	49*
CC1Sc2ccc(S(=O)(=O)N3CCC(C(=O)NCc4ccccc4)CC3)cc2NC1=O (stereo not given)	1	-17	0	-3	-14	13
CCN1CCN(C(c2cccc(OC)c2)c2sc3nc(C)nn3c2O)CC1 (stereo not given)	0	-5	0	6	-6	-7
CN(C)c1ncnc2sc(-c3ccccc3)cc12	1	-23	2	64*	-16	-8
Nc1[nH]c(C(=O)c2ccccc2)c(-c2cccnc2)c1C(=O)c1ccccc1	5	.	.	.	.	-2
NC(=O)N=Nc1c2[nH]c3ccccc3nc-2c2ccccc12	23	-4	3	71*	-11	44
CCC(=O)N1CCN(c2ccc(NC(=S)NC(=O)c3cc4ccccc4o3)cc2)CC1	6	.	2	.	.	4
O=[N+]([O-])c1cccc(-c2nc(-c3ccccc3)no2)c1	18	-17	1	12	0	-5
C=CCN=C1NC(c2cccc(Cl)c2)C(C(=O)OC)=C(C)N1C (stereo not given)	0	.	.	.	.	7
O=S(=O)(c1cccs1)N1CCN(c2ccnc3cc(Cl)ccc23)CC1	0	-39	8	8	-14	35
Cc1ccc(C)c2[nH]c(=O)c(C(c3nnnn3Cc3ccccc3)N3CCc4ccccc4C3)cc12 (stereo not given)	49*	-24	4	13	-22	42
CN1CCN(C(=O)c2ccc3c(c2)N(C)C(=O)/C(=C/c2cccc(Cl)c2)S3)CC1	4	-20	-1	12	1	3
Cn1cccc1/C=C1\SC(=O)N(CC(=O)Nc2ccc(Cl)cc2)C1=O	28	-16	-1	3	-11	55*
O=C(NCCS(=O)(=O)c1ccc(Br)cc1)c1c(F)cccc1F	1	-10	1	-14	-7	-12
COc1ccc(CNc2ncnc3c2[nH]c2ccccc23)cc1	34	26	5	52*	24	40
SMILES	TAAR1 agonist	OX1R antag-1	NTR1 ag	OX1R antag-2	CHO parental Ca	TAAR1 antag
COc1ccccc1/C=C/C(=O)OCc1nc2ccccc2c(=O)[nH]1	0	2	3	46*	-45	6
NNc1nc2c(Cl)ccc(Cl)c2s1	39*	4	0	18	0	6
C/C(=N\NC(=O)C(=O)N/N=C(\C)c1cccc(O)c1)c1cccc(O)c1	0	-8	2	58*	-10	-5
Cc1ccccc1Nc1nc(N)nc(COC(=O)c2cccc(S(=O)(=O)NCc3ccccc3)c2)n1	28	-7	11	31	-11	55*
C[C@@H]1CN([C@@H](C)CO)S(=O)(=O)c2ccc(Br)cc2O[C@@H]1CN(C)Cc1ccccn1	0	.	.	.	.	5
CCOC(=O)CN1C(=O)[C@]2(OCCC=C[C@H]2C)c2cc(OC)ccc21	2	.	.	.	.	-20
CC1COCC(C)N1C1=C(Cl)C(=O)c2ccccc2C1=O (stereo not given)	41*	.	.	.	.	-24
COc1cccc(CNC(=O)CCCn2nc(C)n3c(cc4sccc43)c2=O)c1	3	-18	3	-5	-12	-14
COC(=O)C1=C(C)N(C)C(=NCc2ccccc2)NC1c1cccc(Cl)c1 (stereo not given)	6	.	.	.	.	33
CN(c1nc2ccccc2nc1Cl)S(=O)(=O)c1ccccc1	0	-28	0	12	-21	4
Cc1ccc(-c2cc(C(=O)N3CCOCC3)c3ccccc3n2)cc1	4	-19	0	32	-37	7
COc1ccc(NC(=O)N(C)C[C@H]2Oc3c(NC(=O)Nc4ccc5c(c4)OCO5)cccc3C(=O)N([C@H](C)CO)C[C@@H]2C)cc1	22	-10	0	8	8	49*
CCN(C(=O)c1cc2c(s1)-c1ccccc1OC2)c1cc(OC)ccc1OC	0	-8	2	14	35*	-9
CCOc1ccc2oc(C(=O)Nc3ccc(N4CCOCC4)cc3)c(C)c2c1	18	-29	1	36	-5	50*
CSc1ccccc1NC(=O)c1cc(-c2cccnc2)nc2ccc(Br)cc12	4	-8	22	11	-19	50*
COc1ccc(-c2[nH]ncc2-c2ccc(Cl)cc2)c(O)c1	2	20	5	12	72*	12
CCOc1ccccc1NC(=O)CCNC(=O)C1CCN(S(=O)(=O)c2ccccc2)CC1	4	.	.	.	.	-14
Cc1cc(C)n2nc(Sc3ncccc3[N+](=O)[O-])nc2n1	17	-6	0	45*	-1	-6
C/C(=N\Nc1ccc([N+](=O)[O-])cc1[N+](=O)[O-])C(C)(C)C(C(=O)O)C(=O)O	1	-10	7	73*	-7	-14
N#CC(C#N)=C1c2cc(S(=O)(=O)NCCO)ccc2-c2ccc(S(=O)(=O)NCCO)cc21	0	-9	0	69*	0	-26
Cc1cc2c(c(=O)o1)[C@@]1(C(=O)N(c3ccccc3)c3ccccc31)C1=C(CCCC1=O)O2	0	.	.	.	.	9
CCOC(=O)C1(Cc2ccc(Cl)cc2)CCN(C(C)Cc2ccc(O)c(OC)c2)CC1 (stereo not given)	21	-15	3	15	38*	26

Screening data (PubChem BioAssay)
